# Compound activity from PubChem BioAssay.
# SENP1 inh: human SENP1 catalytic domain inhibitors, primary screen, biochemical, FRET, uHTS. Sentrin-specific protease 1 (Homo sapiens), Q9P0U3. recombinant SENP1 catalytic domain, CyPet-SUMO1-YPet FRET cleavage. inhibition, % at 10 µM. hit rate 0.21% among 360,000. AID 624204, 2012;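 active = inhibition at least 30% at 10 µM, raw YFP signal under a set limit, fluorescence ratio 0.5 to 1.5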;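 note: 0% = enzyme with DMSO and 100% = no enzyme wells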
#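 Test system: hSENP1 catalytic domain, recombinant; Amount: 20 pM final SENP1 enzyme; Medium: Tris pH 8 buffer plus EDTA, NaCl, BME, BSA, NP40, catalase; Schedule: 50 min enzyme reaction, room temperature, light-protected; Technique: FRET fluorescence in CFP and YFP emission channels; Controls: no-enzyme wells low, DMSO-plus-enzyme wells high control.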
# SENP6 block: SENP6 protease inhibitors, primary screen, biochemical, luminescence, uHTS | Sentrin-specific protease 6 (Homo sapiens), Q9GZR1 | Recombinant SENP6 catalytic domain, aminoluciferin luminescence | inhibition, % at 10 µM | hit rate 1.8% among 330,000;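 active = inhibition above about 50% at the single tested dose, limit read from the data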;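 note: plate controls were DMSO wells with enzyme for no effect and DMSO wells lacking enzyme for full effect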
# Target sequence (Q9GZR1 628-1112 limits assumed): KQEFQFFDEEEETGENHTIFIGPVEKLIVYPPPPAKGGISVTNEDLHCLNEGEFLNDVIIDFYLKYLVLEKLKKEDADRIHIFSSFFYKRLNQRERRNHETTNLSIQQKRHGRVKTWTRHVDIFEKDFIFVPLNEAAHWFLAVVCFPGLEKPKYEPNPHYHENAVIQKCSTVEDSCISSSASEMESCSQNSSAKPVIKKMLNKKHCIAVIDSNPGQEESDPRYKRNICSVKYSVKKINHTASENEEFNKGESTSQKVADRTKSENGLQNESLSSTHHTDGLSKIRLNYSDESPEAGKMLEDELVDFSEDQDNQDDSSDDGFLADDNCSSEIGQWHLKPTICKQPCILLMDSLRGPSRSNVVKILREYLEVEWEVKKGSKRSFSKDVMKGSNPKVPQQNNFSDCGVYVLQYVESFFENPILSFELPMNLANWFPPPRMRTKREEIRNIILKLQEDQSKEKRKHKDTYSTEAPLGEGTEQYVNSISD
# SENP7 block: SENP7 protease inhibitors, primary screen, biochemical, luminescence, uHTS; Sentrin-specific protease 7 (Homo sapiens), Q9BQF6; recombinant SENP7, Z-RLRGG-aminoluciferin luminescence, 40 min; inhibition, % at 5 µM; hit rate 1.5% among 330,000; AID 434973, 2010;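 active = inhibition above about 50% at the single test dose, limit read from the data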;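 note: plate controls were DMSO with enzyme for no effect and no enzyme buffer wells for full effect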
# HSP90 refold inh: HSP90 inhibitors, primary screen, cell lysate, luminescence; Rabbit reticulocyte lysate, luciferase refolding luminescence, 3 h; Heat shock protein HSP 90 (rabbit reticulocyte lysate; luciferase refolding); hit rate 0.91% among 290,000; inhibition, % at 5.6 µM; AID 1789, 2009;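 active = inhibition above the screen-wide mean plus 3 SD, computed separately per campaign, cut at about 16% in these data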;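 note: 0% = DMSO wells and 100% = 60 µM geldanamycin wells; inhibitors lower the luminescence because luciferase stays unfolded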
# SENP8 block-1: SENP8 protease inhibitors, primary screen, biochemical, luminescence | purified SENP8, Z-RLRGG-aminoluciferin cleavage | inhibition, % at 10 µM | hit rate 1.2% among 330,000 | AID 2540, 2010; in the data active = inhibition above about 50%
# SENP8 block-2: human SENP8 protease inhibitors, primary screen, biochemical, fluorescence, Nedd8 protein substrate, uHTS | Sentrin-specific protease 8 (Homo sapiens), Q96LD8 | recombinant SENP8 | inhibition, % at 20 µM | hit rate 0.64% among 360,000; in the data active = inhibition mostly above about 40%, no sharp cut-off; inactive = mostly below about 27%
# SENP8 confirm: SENP8 protease inhibitors, retest, confirmation, biochemical, luminescence, single concentration; hit rate 40% among 6,200; shares compounds with SENP7 block; Recombinant SENP8, Z-RLRGG-aminoluciferin luminescence, 60 min; inhibition, % at 12.5 µM; AID 488912, 2010;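 active = mean inhibition across replicates above about 50%, limit read from the data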
# SENP6 conf: SENP6 protease inhibitors, confirmation, biochemical, luminescence, single concentration | hit rate 58% among 6,200 | shares compounds with SENP7 block | AID 488915, 2010 | inhibition, % at 12.5 µM | recombinant SENP6, Z-RLRGG-aminoluciferin luminescence
# SENP7 confirm: SENP7 protease inhibitors, retest, confirmation, biochemical, luminescence, single concentration; hit rate 69% among 6,200; recombinant SENP7, Z-RLRGG-aminoluciferin luminescence, 40 min; shares compounds with SENP7 block; inhibition, % at 12.5 µM
# Casp3 select: caspase-3 protease inhibitors, confirmation, selectivity assay for SENP inhibitor project, biochemical, single concentration; shares compounds with SENP7 block; purified caspase-3, Z-DEVD-aminoluciferin luminescence, 60 min; inhibition, % at 12.5 µM; hit rate 60% among 6,200; AID 488918, 2010;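 active = mean inhibition above about 50%, limit read from the data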;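 note: plate controls were enzyme with DMSO for no effect and wells without caspase-3 for full effect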
# Luc interf: interferes with luciferase luminescence in SENP counter-screen | hit rate 39% among 6,200 | shares compounds with SENP7 block | inhibition, % at 12.5 µM | Pre-incubated SENP8/Z-RLRGG-aminoluciferin, luciferase luminescence interference | AID 488919;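 active = mean inhibition above about 50% when retested at one dose, limit read from the data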;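 note: plate controls were DMSO wells with completed reaction for no effect and substrate without enzyme for full effect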
# The depositor's hits bear a star; · = not tested or not shown. Most compounds without a hit are left out; they make up all but 2.9% or so of the library.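 Rule for the calls, unless noted: active = mean inhibition above about 50% in the one-dose retest (limit read from the data); inactive = the rest.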
SMILES,SENP1 inh,SENP6 block,SENP7 block,HSP90 refold inh,SENP8 block-1,SENP8 block-2,SENP8 confirm,SENP6 conf,SENP7 confirm,Casp3 select,Luc interf
CC(=O)N1CCN(C2=Nc3cccc4cccc2c34)CC1,-22.7,81.3*,3.9,-3.8,67.4*,-124.9,2.6,12.9,7.0,3.6,4.9
CC(/C=N/N1CCN(c2ccccc2)CC1)=C\c1ccco1,0.8,95.7*,98.1*,-2.0,95.1*,16.5,10.5,86.6*,90.6*,71.2*,17.0
O=C(COC(=O)c1ccc(O)cc1O)NC1CC1,1.7,-16.0,-7.8,·,-13.6,1.0,·,·,·,·,·
CC(=O)Oc1ccc(Cl)cc1CN(C(C)=O)C1CCCCC1,0.3,·,·,·,·,-3.3,·,·,·,·,·
Cc1c(C(=O)N2c3ccccc3CC2C)oc2ccccc12 (stereo not given),-1.9,79.7*,61.6*,0.3,67.5*,15.4,78.0*,77.4*,90.3*,50.7*,49.8
Cc1ccnc(NC(=O)c2ccc3c(c2)S(=O)(=O)c2ccccc2C3=O)c1,1.8,87.4*,92.4*,1.1,84.5*,38.8,11.0,5.8,97.1*,63.7*,13.1
N/C(=N\OC(=O)c1ccc2c(c1)OCO2)c1cccc([N+](=O)[O-])c1,3.0,41.9,44.7,-5.4,14.6,14.7,·,·,·,·,·
CSc1ccc(C(=O)/C=C/c2ccc(N)cc2)cc1,-0.9,70.6*,55.8*,2.1,28.2,11.2,82.9*,64.9*,87.4*,40.2,88.3*
Cc1cccc(/C(N)=N/OC(=O)c2ccc3c(c2)OCO3)c1,3.0,97.8*,99.6*,4.4,96.8*,6.7,99.6*,100.5*,103.3*,98.3*,98.6*
O=C(O/N=C1\CCCc2ccccc21)c1ccc(F)cc1,2.7,78.4*,94.9*,3.1,72.0*,8.7,10.6,55.0*,26.5,41.7,14.4
COc1cc2oc(-c3ccc(O)cc3)cc(=O)c2c(OC)c1O,-29.4,0.7,3.9,3.5,2.9,-214.8,·,·,·,·,·
CCN(CC)CCNC(=O)c1ccc(Sc2ccc(Cl)cc2)c(NC(C)=O)c1,1.3,-6.1,-6.0,-3.5,-8.4,-8.2,·,·,·,·,·
COc1ccc2c(CC(=O)N3CCc4ccccc43)coc2c1,-5.6,84.7*,85.1*,0.7,71.7*,-2.9,81.0*,80.7*,93.2*,80.6*,61.4*
O=C(N/N=C/c1ccccc1)c1n[nH]c2c1CCCC2,2.7,58.3*,50.1*,5.3,47.4,-2.4,11.8,39.1,69.2*,76.5*,12.8
O=c1ccn(Cc2ccccc2)c2ccccc12,0.4,-2.8,8.3,·,4.9,4.3,·,·,·,·,·
Cc1cc(C)c(C(=O)Nc2ccc(Br)c(C(F)(F)F)c2)c(C)c1,1.8,-3.6,-4.2,1.3,-8.4,7.8,·,·,·,·,·
CC(C)OC(=O)CC(=O)c1sc2nc3c(cc2c1N)CN(C)CC3,·,54.2*,-8.0,1.2,0.9,·,3.9,4.1,-6.7,0.8,-6.4
Cc1ccnc(Nc2nc(-c3ccccc3)cs2)c1,1.3,90.4*,85.4*,1.8,80.5*,14.4,12.7,64.5*,84.6*,44.1,-4.2
COc1ccc(C(=O)N=c2nc3ccccn3s2)cc1,1.1,95.2*,98.0*,3.5,89.7*,21.8,88.1*,90.8*,95.8*,81.7*,35.9
